The results in this text go back to ChEMBL document CHEMBL1140204, “Discovery of boronic acids as novel and potent inhibitors of fatty acid amide hydrolase” (J Med Chem, 2008).

SMILES strings stand for the structures. Calls of active or inactive are those of the source. The rule behind the calls is not given here.

For orientation: IC50 means the midpoint of a concentration-inhibition curve. By inhibition is commonly meant the percentage by which the read-out fell short of the control.

One experiment concerns the target T1, Monoglyceride lipase (Homo sapiens, UniProt Q99685).
T1 sequence (Q99685 whole entry): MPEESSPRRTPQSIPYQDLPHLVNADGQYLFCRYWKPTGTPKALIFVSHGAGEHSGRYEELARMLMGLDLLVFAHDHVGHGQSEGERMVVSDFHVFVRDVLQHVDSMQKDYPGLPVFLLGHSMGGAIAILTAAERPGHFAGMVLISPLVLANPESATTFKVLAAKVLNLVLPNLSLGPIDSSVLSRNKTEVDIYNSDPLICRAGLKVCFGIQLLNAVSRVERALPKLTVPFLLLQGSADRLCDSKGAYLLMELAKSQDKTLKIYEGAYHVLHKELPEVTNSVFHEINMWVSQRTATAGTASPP
The experiment in a line: Inhibition of human recombinant MGL.

Experiment [1] deals with T2, Fatty-acid amide hydrolase 1 (Rattus norvegicus, UniProt P97612).
T2 sequence (P97612 whole entry): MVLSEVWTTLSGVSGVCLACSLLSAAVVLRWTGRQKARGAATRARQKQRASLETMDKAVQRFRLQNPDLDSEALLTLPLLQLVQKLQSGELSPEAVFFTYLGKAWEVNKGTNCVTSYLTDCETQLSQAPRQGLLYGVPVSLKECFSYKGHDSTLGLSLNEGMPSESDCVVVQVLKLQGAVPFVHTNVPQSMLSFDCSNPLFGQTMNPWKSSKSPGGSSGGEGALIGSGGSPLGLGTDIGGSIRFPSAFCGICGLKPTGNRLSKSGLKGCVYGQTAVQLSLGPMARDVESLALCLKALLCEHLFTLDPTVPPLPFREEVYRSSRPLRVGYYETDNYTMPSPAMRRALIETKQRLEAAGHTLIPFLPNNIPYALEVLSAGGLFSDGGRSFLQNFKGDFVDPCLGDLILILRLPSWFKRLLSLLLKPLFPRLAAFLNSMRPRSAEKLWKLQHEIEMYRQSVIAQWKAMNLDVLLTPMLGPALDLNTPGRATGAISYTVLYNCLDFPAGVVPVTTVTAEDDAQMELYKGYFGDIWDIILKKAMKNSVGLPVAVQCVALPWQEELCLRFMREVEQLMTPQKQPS
Description: Inhibition of Wistar rat brain FAAH assessed as [3H]arachidonoylethanolamide hydrolysis.

Experiment [2] addresses T3, Monoglyceride lipase (Homo sapiens) (UniProt Q99685).
T3 sequence (whole entry): T1 sequence (Q99685 whole entry)
The experiment in a line: Inhibition of human recombinant MGL at 100 uM. An outline of the steps: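 Human recombinant MGL as enzyme source with 2-AG as substrate. Single-concentration screen at 100 µM, expressed as percent inhibition. Mean of two independent experiments, each performed in duplicate.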

Experiment [3] addresses T3, Monoglyceride lipase (Homo sapiens). The experiment in a line: Inhibition of human recombinant MGL assessed as residual enzyme activity at 1 mM.

Regarding `CCCCCCCCCc1ccc(B(O)O)cc1`, the IC50 turned out to be 7900 nM on Monoglyceride lipase and 9.1 nM in experiment [1].

Consider `COc1ccccc1B(O)O`, for which, in experiment [2], the inhibition turned out to be 11%. Moreover, in experiment [1], the IC50 came out at 13000 nM. The matching figures for `COc1ccc(B(O)O)cc1`: 11% and 2000 nM. In the same order, the values of `CCOC(=O)c1cccc(B(O)O)c1` are 34% and 120 nM. On to `OB(O)c1cc2ccccc2o1`, for which the IC50 on Monoglyceride lipase turned out to be 100000 nM; in experiment [1], 330 nM. For the same compound, the Activity in experiment [3] was found to be 8.4%. With `OB(O)c1ccccc1-c1ccccc1`, in experiment [2], the inhibition is 2%. For the same compound, the IC50 in experiment [1] was 110000 nM. As for `COc1cccc(B(O)O)c1`, in experiment [2], the inhibition is 7%.

Consider `OB(O)c1ccc(F)cc1`, for which, in experiment [2], the inhibition amounted to 3%. For the same compound, the IC50 in experiment [1] was determined as 1500 nM. In the same order, the values of `O=[N+]([O-])c1ccc(B(O)O)cc1` are 43% and 210 nM. On to `OB(O)c1ccc(F)nc1`, for which the inhibition in experiment [2] came to 2%. Also, in experiment [1], the IC50 was determined as 10000 nM. The matching figures for `OB(O)c1ccccc1F`: 13% and 710 nM.

As for `OB(O)c1ccccc1C(F)(F)F`, in experiment [2], the inhibition came to 20%. Moreover, the IC50 in experiment [1] came to 68000 nM. On to `OB(O)c1ccc(-c2ccccc2)cc1` [BIPHENYLBORONIC ACID], for which the IC50 in experiment [1] was determined as 21 nM. In the case of `OB(O)c1cc2ccccc2s1`, the IC50 on Monoglyceride lipase is 32000 nM; in experiment [1], 150 nM.

Turning to `N#Cc1cccc(B(O)O)c1`, in experiment [2], the inhibition amounted to 21%. Moreover, the IC50 in experiment [1] amounted to 1600 nM. `OB(O)c1ccc(C(F)(F)F)cc1`: the IC50 in experiment [1] is 36 nM. Still for that read-out and setting: next, `OB(O)c1cccc(-c2ccccc2)c1`: 130 nM. The same measure, in the same setting: as for `OB(O)/C=C/c1ccc(-c2ccccc2)cc1`, the figure is 14 nM. For the compound `OB(O)c1ccccc1` [PHENYLBORONIC ACID], in experiment [2], the result was inactive. Moreover, the IC50 in experiment [1] was found to be 2600 nM.

In the case of `OB(O)c1cccc(C(F)(F)F)c1`, the figures for the IC50 (at Monoglyceride lipase; in experiment [1]) were 38000 nM and 80 nM, respectively. In the case of `N#Cc1ccc(B(O)O)cc1`, the inhibition in experiment [2] was 36%. Further, the concentration for half-maximal inhibition (IC50) in experiment [1] came out at 290 nM.
